Assay results published in ChEMBL document CHEMBL1152428 (Bioorg Med Chem, 2009).
Activity calls are given as the source filed them. The calls are words filed in the database; no cut-off is given here.

Key:
[1] = Inhibition of Marthasterias glacialis CDK1/cyclin B after 30 mins by scintillation counting
[2] = target: Cyclin-dependent kinase 5/CDK5 activator 1 (Homo sapiens, UniProt Q00535); assay: Inhibition of GST-fused recombinant CDK5/p25 expressed in Escherichia coli after 30 mins by scintillation counting
[3] = target: Glycogen synthase kinase-3 (Sus scrofa, UniProt B2LUN4+I6LNT8); assay: Inhibition of pig brain GSK3alpha/beta after 30 mins by scintillation counting
[4] = target: Cyclin-dependent protein kinase PHO85 (Saccharomyces cerevisiae S288c) (UniProt P17157); assay: Inhibition of Saccharomyces cerevisiae YRP1 Pho85 assessed as induction of nuclear localization of GFP-tagged transcription factor Pho4 at 250 uM after 3 hrs by fluorescence microscopy
Summary of the method: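 The drug-sensitized strain YRP1 (snq2Δ pdr5Δ erg6Δ) carried a Pho4-GFP plasmid. Cells were grown overnight without uracil, diluted to OD600 0.5 and treated with 250 µM drug, with methanol as vehicle. After 3 h, GFP localization was examined by fluorescence microscopy (excitation 455–495 nm).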

[5] = target: Cyclin-dependent kinase 1 (Saccharomyces cerevisiae S288c, UniProt P00546); assay: Inhibition of hemagglutininin-tagged Saccharomyces cerevisiae MNY629 Cdc28/Clb2
Summary of the method: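 Cdc28/Clb2-HA was immunoprecipitated from strain MNY629 extracts with anti-HA and protein A/G agarose. Kinase reactions ran 30 min at 30 °C with histone H1, 15 µmol/l [γ-33P]ATP (stock) and varying drug concentrations in buffer C (25 mM MOPS pH 7.2, 15 mM MgCl2, 5 mM EGTA, 1 mM DTT, phosphatase inhibitors). Products were spotted on P81 paper, washed in 1% phosphoric acid and counted by scintillation. IC50 was taken from the dose–response curve.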

Saccharomyces cerevisiae = assay: Growth inhibition of drug-sensitized Saccharomyces cerevisiae YRP1 assessed as growth deffect; type: functional, organism-based
Summary of the method: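 Growth defect of the drug-sensitized YRP1 strain (snq2Δ pdr5Δ erg6Δ) was scored on agar plates by halo assay.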

[6] = Inhibition of histidine6-tagged Plasmodium falciparum recombinant GSK3 expressed in Escherichia coli by scintillation counting
[7] = target: Cyclin-dependent kinase 1 (Saccharomyces cerevisiae S288c) (UniProt P00546); assay: Binding affinity to Saccharomyces cerevisiae Cdc28
Summary of the method: (§1)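 Budding yeast grown to OD600 ~2 were lysed under 2.5 kbar pressure in breaking buffer (25 mM Tris pH 7.4, 100 mM NaCl, 0.2% Triton X100, phosphatase and protease inhibitors) and clarified. The lysate was incubated with Sepharose matrices carrying linker-attached drug (3 µmol/ml resin), methyl control or ethanolamine-blocked beads. Bound proteins were eluted in Laemmli buffer and analysed by SDS–PAGE with silver staining or western blot.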

[8] = target: Cyclin-dependent protein kinase PHO85 (Saccharomyces cerevisiae S288c) (UniProt P17157); assay: Binding affinity to Saccharomyces cerevisiae Pho85; summary of the method: as §1

Cyclin-dependent kinase 5/CDK5 activator 1, sequence (Q00535 whole entry, the tested form may be a part): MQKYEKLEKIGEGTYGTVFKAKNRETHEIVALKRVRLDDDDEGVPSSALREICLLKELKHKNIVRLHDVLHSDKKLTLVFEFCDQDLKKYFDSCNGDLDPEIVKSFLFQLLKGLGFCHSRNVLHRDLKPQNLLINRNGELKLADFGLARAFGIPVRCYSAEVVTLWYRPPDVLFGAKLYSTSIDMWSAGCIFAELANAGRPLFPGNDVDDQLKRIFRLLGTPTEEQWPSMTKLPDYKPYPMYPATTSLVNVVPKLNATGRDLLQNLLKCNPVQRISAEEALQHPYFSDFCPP
Cyclin-dependent kinase 5/CDK5 activator 1, sequence (Q15078 whole entry, further chain, the tested form may be a part): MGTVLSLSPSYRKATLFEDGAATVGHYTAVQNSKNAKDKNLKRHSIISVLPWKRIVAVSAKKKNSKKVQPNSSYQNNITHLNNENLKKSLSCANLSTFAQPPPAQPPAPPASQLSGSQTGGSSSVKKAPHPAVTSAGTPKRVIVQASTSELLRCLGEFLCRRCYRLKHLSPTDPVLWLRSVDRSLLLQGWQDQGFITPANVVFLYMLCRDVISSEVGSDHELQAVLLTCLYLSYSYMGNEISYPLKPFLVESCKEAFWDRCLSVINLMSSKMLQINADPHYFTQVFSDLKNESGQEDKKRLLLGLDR
Cyclin-dependent kinase 1, sequence (P00546 whole entry): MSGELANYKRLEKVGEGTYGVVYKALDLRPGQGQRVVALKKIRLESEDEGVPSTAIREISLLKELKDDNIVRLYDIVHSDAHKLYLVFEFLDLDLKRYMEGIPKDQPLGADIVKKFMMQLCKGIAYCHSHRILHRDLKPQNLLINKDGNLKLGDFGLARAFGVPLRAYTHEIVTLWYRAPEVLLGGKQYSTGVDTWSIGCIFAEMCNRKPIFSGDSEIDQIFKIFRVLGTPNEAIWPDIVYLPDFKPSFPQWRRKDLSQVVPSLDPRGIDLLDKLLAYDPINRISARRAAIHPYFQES
Cyclin-dependent protein kinase PHO85 (Saccharomyces cerevisiae S288c), sequence (P17157 whole entry): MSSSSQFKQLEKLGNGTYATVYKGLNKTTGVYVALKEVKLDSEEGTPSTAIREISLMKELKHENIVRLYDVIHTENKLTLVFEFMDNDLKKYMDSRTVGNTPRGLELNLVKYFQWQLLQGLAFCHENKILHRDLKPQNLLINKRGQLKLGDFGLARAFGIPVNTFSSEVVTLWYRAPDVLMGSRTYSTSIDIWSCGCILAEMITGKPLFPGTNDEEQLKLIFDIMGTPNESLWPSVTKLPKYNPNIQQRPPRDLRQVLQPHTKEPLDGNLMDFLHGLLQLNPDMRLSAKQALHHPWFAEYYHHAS
Cyclin-dependent kinase 1 (Saccharomyces cerevisiae S288c), sequence (P00546 2-298 limits assumed): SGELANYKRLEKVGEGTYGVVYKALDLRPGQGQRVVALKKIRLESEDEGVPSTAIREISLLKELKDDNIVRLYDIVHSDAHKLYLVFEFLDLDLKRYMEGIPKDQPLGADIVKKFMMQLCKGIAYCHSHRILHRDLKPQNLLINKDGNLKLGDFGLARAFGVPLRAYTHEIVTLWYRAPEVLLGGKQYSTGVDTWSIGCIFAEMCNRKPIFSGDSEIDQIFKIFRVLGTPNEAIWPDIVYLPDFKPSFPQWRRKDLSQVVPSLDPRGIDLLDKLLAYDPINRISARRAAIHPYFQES

| Compound | IC50 [1] | IC50 [2] | IC50 [3] | Activity [4] | IC50 [5] | growth inhibition (GI) (Saccharomyces cerevisiae) | IC50 [6] | Activity [7] | Activity [8] |
| --- | --- | --- | --- | --- | --- | --- | --- | --- | --- |
| CCCCc1c(-c2ccc(OCCOCCOCCN)cc2)n(C)c2nccnc12 | 100 µM | 50 µM | 45 µM |  |  |  |  |  |  |
| CCCCc1c(-c2ccc(O)c(-c3cn(CCOCCOCCN)nn3)c2)[nH]c2nccnc12 | 6.7 µM | > 10 µM | 5.8 µM |  |  |  |  |  |  |
| CCCCc1c(-c2ccc(OCCOCCOCCN)cc2)[nH]c2nccnc12 | 0.23 µM | 0.66 µM | 0.34 µM |  |  |  |  |  |  |
| CCCCc1c(-c2ccc(O)c(-c3cn(CCOCCOCCN)nn3)c2)n(C)c2nccnc12 | > 10 µM | > 10 µM | > 10 µM |  |  |  |  |  |  |
| CCCCc1c(-c2ccc(O)cc2)[nH]c2nccnc12 [ALOISINE A] |  |  | 0.65 µM | Active | 2.5 µM | inactive | 5.5 µM |  |  |
| CCCCc1c(-c2ccc(O)cc2)n(C)c2nccnc12 [N-METHYL-ALOISINE A] | 140 µM | 160 µM | > 200 µM |  | > 33 µM |  | > 100 µM | inactive | inactive |
